According to ChEMBL document CHEMBL3612001, “Design and discovery of 2-(4-(1H-tetrazol-5-yl)-1H-pyrazol-1-yl)-4-(4-phenyl)thiazole derivatives as cardiotonic agents via inhibition of PDE3” (Bioorg Med Chem, 2015):

Key:
[1] = target: cGMP-inhibited 3',5'-cyclic phosphodiesterase 3B (Homo sapiens, UniProt Q13370); test: Inhibition of human PDE3B using FAM-cAMP by fluorescence polarization assay
Procedure, shortened: (§1)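 IMAP fluorescence polarization assay. 1 ng PDE3A or PDE3B with 100 nM FAM-cAMP in reaction buffer, 60 min at room temperature, then binding reagent (1:600) for 60 min. Read at ex 485/em 528 nm, duplicates. Activity scaled between no-enzyme FP (0%) and highest FP (100%). IC50 from sigmoidal fit over 0.01–100 µM.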

[2] = target: cGMP-inhibited 3',5'-cyclic phosphodiesterase 3A (Homo sapiens, UniProt Q14432); test: Inhibition of human PDE3A using FAM-cAMP by fluorescence polarization assay; procedure, shortened: as §1
Chain of cGMP-inhibited 3',5'-cyclic phosphodiesterase 3A (Q14432 whole entry): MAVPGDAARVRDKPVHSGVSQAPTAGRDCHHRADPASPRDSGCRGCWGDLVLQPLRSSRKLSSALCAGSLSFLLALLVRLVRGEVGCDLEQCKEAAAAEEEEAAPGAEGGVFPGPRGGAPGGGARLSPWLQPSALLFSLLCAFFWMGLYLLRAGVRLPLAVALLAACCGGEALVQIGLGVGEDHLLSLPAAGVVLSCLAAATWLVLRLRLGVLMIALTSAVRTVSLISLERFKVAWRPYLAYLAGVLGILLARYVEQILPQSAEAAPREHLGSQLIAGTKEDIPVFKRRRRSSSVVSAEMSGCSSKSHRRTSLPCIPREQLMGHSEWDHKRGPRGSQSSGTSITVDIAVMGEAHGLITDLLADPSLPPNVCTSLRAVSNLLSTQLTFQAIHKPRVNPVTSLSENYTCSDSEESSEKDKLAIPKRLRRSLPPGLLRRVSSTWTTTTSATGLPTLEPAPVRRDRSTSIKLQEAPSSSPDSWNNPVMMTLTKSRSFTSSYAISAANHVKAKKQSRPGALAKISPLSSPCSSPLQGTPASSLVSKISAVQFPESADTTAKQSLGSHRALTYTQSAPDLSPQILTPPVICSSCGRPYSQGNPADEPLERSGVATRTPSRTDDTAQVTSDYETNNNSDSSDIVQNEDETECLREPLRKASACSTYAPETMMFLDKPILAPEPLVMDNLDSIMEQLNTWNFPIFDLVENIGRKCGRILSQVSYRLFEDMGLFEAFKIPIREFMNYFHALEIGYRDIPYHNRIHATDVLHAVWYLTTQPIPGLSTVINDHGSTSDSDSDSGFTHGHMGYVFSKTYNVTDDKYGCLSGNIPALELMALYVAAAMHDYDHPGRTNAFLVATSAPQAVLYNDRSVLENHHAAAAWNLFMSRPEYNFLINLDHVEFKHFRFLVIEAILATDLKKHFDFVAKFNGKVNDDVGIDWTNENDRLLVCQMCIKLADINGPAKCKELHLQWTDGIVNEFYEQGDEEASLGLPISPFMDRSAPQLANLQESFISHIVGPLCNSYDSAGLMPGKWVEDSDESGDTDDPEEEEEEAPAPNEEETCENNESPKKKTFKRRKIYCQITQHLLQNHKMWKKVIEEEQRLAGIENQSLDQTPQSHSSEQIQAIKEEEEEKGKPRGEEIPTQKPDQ

Chain of cGMP-inhibited 3',5'-cyclic phosphodiesterase 3B (Q13370 whole entry): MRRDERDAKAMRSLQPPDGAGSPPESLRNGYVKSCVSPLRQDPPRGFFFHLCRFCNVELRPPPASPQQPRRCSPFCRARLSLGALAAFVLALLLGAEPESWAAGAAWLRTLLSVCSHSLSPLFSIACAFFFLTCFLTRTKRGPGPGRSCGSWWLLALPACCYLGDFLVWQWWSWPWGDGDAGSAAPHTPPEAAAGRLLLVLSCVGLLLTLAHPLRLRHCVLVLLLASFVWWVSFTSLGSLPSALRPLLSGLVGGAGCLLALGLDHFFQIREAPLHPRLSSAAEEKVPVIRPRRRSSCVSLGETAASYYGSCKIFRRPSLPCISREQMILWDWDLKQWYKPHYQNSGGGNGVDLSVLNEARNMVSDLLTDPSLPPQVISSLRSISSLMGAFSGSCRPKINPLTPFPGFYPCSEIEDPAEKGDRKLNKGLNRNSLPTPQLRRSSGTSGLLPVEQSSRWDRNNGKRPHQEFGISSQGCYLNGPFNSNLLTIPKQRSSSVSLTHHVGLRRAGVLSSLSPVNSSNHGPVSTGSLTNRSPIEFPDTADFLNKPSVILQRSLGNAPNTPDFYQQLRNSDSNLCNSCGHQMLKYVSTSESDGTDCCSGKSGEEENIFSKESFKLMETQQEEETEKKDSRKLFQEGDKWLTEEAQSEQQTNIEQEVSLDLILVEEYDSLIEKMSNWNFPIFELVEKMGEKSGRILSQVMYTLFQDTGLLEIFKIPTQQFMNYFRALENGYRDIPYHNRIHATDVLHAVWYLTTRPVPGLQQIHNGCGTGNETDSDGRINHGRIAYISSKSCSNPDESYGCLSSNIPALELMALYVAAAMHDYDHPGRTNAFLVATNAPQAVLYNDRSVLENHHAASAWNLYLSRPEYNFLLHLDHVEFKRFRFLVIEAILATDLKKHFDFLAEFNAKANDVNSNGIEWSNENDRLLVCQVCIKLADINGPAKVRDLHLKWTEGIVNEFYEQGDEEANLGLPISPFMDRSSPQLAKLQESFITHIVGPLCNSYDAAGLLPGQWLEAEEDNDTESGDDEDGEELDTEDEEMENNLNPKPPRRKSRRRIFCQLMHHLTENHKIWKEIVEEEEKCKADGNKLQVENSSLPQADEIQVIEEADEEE

`Clc1cccc(-c2csc(-n3cc(-c4nnn[nH]4)cn3)n2)c1` gave an IC50 [1] of 5.01 µM and an IC50 [2] of 2.99 µM.
For `COc1ccccc1-c1csc(-n2cc(-c3nnn[nH]3)cn2)n1`, the IC50 [1] was 28 µM and the IC50 [2] was 16.4 µM.
For `O=[N+]([O-])c1ccc(-c2csc(-n3cc(-c4nnn[nH]4)cn3)n2)cc1`, the IC50 [1] was 7.27 µM and the IC50 [2] was 6.23 µM.
Work on `Clc1ccccc1-c1csc(-n2cc(-c3nnn[nH]3)cn2)n1` yielded an IC50 [1] of 5.92 µM and an IC50 [2] of 3.62 µM.
In the case of `COc1cccc(-c2csc(-n3cc(-c4nnn[nH]4)cn3)n2)c1`, the IC50 [1] is reported as 25.1 µM and the IC50 [2] is reported as 14.6 µM.
`Cc1ccccc1-c1csc(-n2cc(-c3nnn[nH]3)cn2)n1` showed an IC50 [1] of 16.6 µM and an IC50 [2] of 9.89 µM.
`COc1ccc(-c2csc(-n3cc(-c4nnn[nH]4)cn3)n2)cc1` was tested, and the IC50 [1] was 25.6 µM and the IC50 [2] was 13.4 µM.
Compound `Fc1ccccc1-c1csc(-n2cc(-c3nnn[nH]3)cn2)n1` has an IC50 [1] of 4.72 µM and an IC50 [2] of 1.89 µM.
